Reference: publication PMC5319884 (Biochemistry, 2017)
“Also recorded” adds a separate entry of the source. Where two headings read alike, the source gives them in different places.

Columns and labels:
Format in all cases: biochemical
hGOAT [1] = target: T1, hGOAT (Homo sapiens, UniProt Q96T53); test: in vitro hGOAT octanoylation activity assay
T1 sequence (Q96T53 1-435): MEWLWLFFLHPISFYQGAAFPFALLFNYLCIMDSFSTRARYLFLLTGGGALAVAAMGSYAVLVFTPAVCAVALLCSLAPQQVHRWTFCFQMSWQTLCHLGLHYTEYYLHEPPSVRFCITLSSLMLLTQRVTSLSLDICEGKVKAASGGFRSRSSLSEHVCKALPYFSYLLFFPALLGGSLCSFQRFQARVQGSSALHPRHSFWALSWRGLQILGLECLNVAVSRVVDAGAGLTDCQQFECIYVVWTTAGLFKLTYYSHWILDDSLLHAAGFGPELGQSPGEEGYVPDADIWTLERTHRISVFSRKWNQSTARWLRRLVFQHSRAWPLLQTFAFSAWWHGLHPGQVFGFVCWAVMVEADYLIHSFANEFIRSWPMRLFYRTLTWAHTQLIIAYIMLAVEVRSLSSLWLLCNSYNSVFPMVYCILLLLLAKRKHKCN
In short: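 hGOAT was expressed in Sf9 cell membrane fractions, homogenized by needle, and ~100 μg membrane protein was preincubated 30 min at room temperature with 1 μM MAFP and test compound or vehicle (DMSO or ethanol) in 50 mM HEPES pH 7.0. Reactions were started with 500 μM octanoyl-CoA and 1.5 μM acrylodan-labeled peptide, run 3 h at room temperature in the dark, acid/isopropanol-stopped, TCA-clarified and analysed by reverse-phase HPLC. Percent activity was taken as octanoylated/total peptide fluorescence relative to vehicle, from three independent determinations.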

hGOAT [2] = target: T1, hGOAT; test: inhibitor time dependence with hGOAT; details: preincubation 5-60 min, 10 min reaction, 30 μM CDDO-EA
In short: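 hGOAT Sf9 membranes (~100 μg protein) were first preincubated 30 min at RT with 1 μM MAFP in 50 mM HEPES pH 7.0. Inhibitor or vehicle was then added for 5, 10, 30 or 60 min before starting with 500 μM octanoyl CoA and 1.5 μM GSSFLC-acrylodan. The reaction ran only 10 min at RT in the dark, then was stopped and analysed by RP-HPLC. % activity versus vehicle and IC50 were derived per preincubation time; minimum of three measurements.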

mGOAT = target: T2, mGOAT (Mus musculus, UniProt P0C7A3); test: in vitro mGOAT octanoylation activity assay; details: side-by-side assay, mGOAT IC50 higher than hGOAT
T2 sequence (P0C7A3 1-435): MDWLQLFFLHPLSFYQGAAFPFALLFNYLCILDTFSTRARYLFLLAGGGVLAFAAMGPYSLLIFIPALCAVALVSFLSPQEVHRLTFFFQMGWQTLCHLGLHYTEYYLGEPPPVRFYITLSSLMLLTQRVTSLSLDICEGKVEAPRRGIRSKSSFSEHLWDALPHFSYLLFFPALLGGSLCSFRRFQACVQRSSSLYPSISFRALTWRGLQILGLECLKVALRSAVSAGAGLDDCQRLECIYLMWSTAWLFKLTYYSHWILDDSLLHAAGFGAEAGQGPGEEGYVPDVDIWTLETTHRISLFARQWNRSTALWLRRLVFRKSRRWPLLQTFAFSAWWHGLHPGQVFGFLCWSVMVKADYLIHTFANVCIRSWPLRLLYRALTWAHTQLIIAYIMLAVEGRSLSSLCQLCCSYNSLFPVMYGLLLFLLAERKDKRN
In short: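 mGOAT and hGOAT were expressed in Sf9 insect-cell membrane fractions, which were thawed on ice and homogenised through an 18-gauge needle. About 100 μg membrane protein was preincubated 30 min at room temperature with 1 μM MAFP plus inhibitor or vehicle (DMSO or ethanol) in 50 mM HEPES pH 7.0.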

hGOAT [3] = target: T1, hGOAT; test: inhibitor reversibility; details: pretreatment at 3 x IC50, 10-fold dilution
In short: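 Undiluted homogenised Sf9 membrane containing hGOAT (~7 μg/μL protein) was preincubated 30 min at RT with 10 μM MAFP and inhibitor or vehicle (DMSO or ethanol). It was then diluted 10-fold into 50 mM HEPES pH 7.0 with 500 μM octanoyl CoA, 1.5 μM GSSFLC-acrylodan, and either vehicle or inhibitor at the same final level as in preincubation. Reactions ran 3 h at RT in the dark, followed by RP-HPLC quantitation of octanoylated peptide.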

Row | Compound | inhibition of hGOAT activity (hGOAT [1]) | reversibility of hGOAT inhibition (hGOAT [3]) | inhibition of hGOAT activity (hGOAT [1]; at concentrations up to 100 μM) | further results
1 | COC(=O)[C@]12CCC(C)(C)C[C@H]1[C@H]1C(=O)C=C3[C@@]4(C)C=C(C#N)C(=O)C(C)(C)[C@@H]4CC[C@@]3(C)[C@]1(C)CC2 [Compound 2, methyl 2-cyano-3,12-dioxooleana-1,9(11)dien-28-oate] | exhibits inhibitory activity against hGOAT; also recorded: most potent inhibition of hGOAT |  |  | 
2 | CCNC(=O)[C@]12CCC(C)(C)C[C@H]1[C@H]1C(=O)C=C3[C@@]4(C)C=C(C#N)C(=O)C(C)(C)[C@@H]4CC[C@@]3(C)[C@]1(C)CC2 [Compound 3] | most potent inhibition of hGOAT | reversible hGOAT inhibition |  | time dependence of hGOAT inhibition (hGOAT [2]): time-dependent inhibition; IC50 against mGOAT relative to hGOAT (mGOAT): ~ 8 fold
3 | CC1(C)CC[C@]2(C(=O)O)CC[C@]3(C)[C@H](C(=O)C=C4[C@@]5(C)C=C(C#N)C(=O)C(C)(C)[C@@H]5CC[C@]43C)[C@@H]2C1 [Compound 5] | lack of inhibition |  |  | 
4 | C[C@H]1[C@H](C)CC[C@]2(C(=O)O)CC[C@]3(C)C(=CC[C@@H]4[C@@]5(C)CC[C@H](O)C(C)(C)[C@@H]5CC[C@]43C)[C@H]12 [Compound 6, ursolic acid] |  |  | negligible inhibition | 
5 | CC1(C)CC[C@]2(C(=O)O)CC[C@]3(C)C(=CC[C@@H]4[C@@]5(C)CC[C@H](O)C(C)(C)[C@@H]5CC[C@]43C)[C@@H]2C1 [Compound 7, oleanic acid] |  |  | negligible inhibition | 
6 | CC1(C)CC[C@]2(C)CC=C3[C@]4(C)CC[C@H]5C(C)(C)[C@@H](O)CC[C@]5(C)[C@H]4CC[C@@]3(C)[C@@H]2C1 [Compound 8, taraxerol] |  |  | fails to inhibit | 
7 | C[C@]12CC[C@@H]3c4ccc(O)cc4CC[C@H]3[C@@H]1CCC2=O [Compound 15, estrone] | lack of hGOAT inhibition |  |  | 
8 | O=C1C=CCCC1 [Compound 18, cyclohexenone] |  |  |  | inhibition of hGOAT activity (hGOAT [1]; at concentrations up to 1 mM): does not inhibit hGOAT activity
9 | CCN1C(=O)C=CC1=O [NEM, N-ethylmaleimide] | efficiently inhibits hGOAT | irreversible hGOAT inhibition |  | 
10 | [Dap^3]octanoyl-ghrelin (1-5)-NH2 |  | reversible inhibition |  | 
